The results in this text go back to ChEMBL document CHEMBL6087468, “TKK130 is a 3-Hydroxy-Propanamidine (HPA) with Potent Antimalarial In Vivo Activity and a High Barrier to Resistance” (J Med Chem, 2025).

The nature of series [1]: Plasma protein binding in plasma (unknown origin) at 25 ng/ml measured after 24 hrs by dilution method. The class given is ADME, cell-free. A digest of the protocol: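 Equilibrium dialysis with donor plasma diluted 1:10 or 1:20 in 0.9% saline, spiked at 25 ng/mL, against 0.9% saline acceptor for 24 h at 37 °C. Concentrations by LC–MS/MS against diluted-plasma calibration curves; unbound fraction (acceptor/donor) back-calculated to undiluted plasma; triplicate; itraconazole reference.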

The next series relates to Plasmodium berghei. As to the kind of experiment: In vivo antiplasmodial activity against Plasmodium berghei infected mouse model assessed as parasitemia suppression in blood at 50 mg/kg, po treated 4 times measured at 96 hrs post infection by fluorescence-activated cell sorting (FACS) analysis. In kind it is functional.
Series [2] has as its target Voltage-gated inwardly rectifying potassium channel KCNH2 (Homo sapiens, UniProt Q12809). The experiment in a line: Inhibition of hERG by fluorescence polarization assay. In kind it is toxicity.

Sequence of Voltage-gated inwardly rectifying potassium channel KCNH2 (Q12809 whole entry): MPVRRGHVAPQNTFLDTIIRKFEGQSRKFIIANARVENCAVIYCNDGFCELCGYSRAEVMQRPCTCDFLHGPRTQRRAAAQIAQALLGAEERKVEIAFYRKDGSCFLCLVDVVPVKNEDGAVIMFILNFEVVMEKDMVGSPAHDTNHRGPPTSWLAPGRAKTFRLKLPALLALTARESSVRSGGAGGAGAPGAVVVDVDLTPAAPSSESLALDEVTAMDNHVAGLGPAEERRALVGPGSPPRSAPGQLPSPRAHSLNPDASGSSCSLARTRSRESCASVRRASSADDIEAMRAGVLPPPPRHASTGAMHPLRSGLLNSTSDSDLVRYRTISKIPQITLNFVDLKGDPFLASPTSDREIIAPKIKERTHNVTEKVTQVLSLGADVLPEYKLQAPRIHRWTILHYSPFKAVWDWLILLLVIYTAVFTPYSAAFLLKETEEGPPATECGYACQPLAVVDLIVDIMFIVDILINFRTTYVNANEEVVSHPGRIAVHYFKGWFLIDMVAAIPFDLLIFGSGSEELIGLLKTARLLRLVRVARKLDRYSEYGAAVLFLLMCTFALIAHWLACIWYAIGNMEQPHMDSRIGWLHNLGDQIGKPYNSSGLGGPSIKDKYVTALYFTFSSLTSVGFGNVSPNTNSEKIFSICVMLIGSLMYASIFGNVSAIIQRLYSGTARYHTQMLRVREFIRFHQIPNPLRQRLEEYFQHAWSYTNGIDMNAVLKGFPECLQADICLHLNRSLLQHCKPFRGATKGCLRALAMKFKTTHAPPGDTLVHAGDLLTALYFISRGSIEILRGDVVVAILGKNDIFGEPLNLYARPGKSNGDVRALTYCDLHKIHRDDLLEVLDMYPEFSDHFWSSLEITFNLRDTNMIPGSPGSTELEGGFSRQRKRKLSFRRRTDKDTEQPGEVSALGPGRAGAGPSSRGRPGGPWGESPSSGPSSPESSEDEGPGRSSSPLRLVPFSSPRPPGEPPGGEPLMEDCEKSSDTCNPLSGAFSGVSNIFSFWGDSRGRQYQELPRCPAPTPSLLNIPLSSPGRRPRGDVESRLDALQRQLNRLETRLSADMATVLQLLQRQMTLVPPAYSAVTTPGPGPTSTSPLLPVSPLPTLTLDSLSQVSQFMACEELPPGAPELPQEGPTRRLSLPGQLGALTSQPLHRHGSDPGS

In series [1], `Cl.N=C(CC(O)c1cc2c(F)cc(F)cc2c2cc(C(F)(F)F)ccc12)Nc1ccc(F)cc1` (stereo not drawn) returned a free fraction (fraction unbound) at 24 h, 25 ng/ml of 0.004. For the same compound, the Activity in the series on Plasmodium berghei is 99.8%. The compound further registered a half-inhibitory concentration (IC50) in series [2] of 300 nM.
